In the M2OR odorant receptor database:

What was measured:
Settings in all cases: stereoisomer not certain
OR13C2 (Homo sapiens) = target: T1, OR13C2 (Homo sapiens) (UniProt Q8NGS9)
T1 sequence (whole entry): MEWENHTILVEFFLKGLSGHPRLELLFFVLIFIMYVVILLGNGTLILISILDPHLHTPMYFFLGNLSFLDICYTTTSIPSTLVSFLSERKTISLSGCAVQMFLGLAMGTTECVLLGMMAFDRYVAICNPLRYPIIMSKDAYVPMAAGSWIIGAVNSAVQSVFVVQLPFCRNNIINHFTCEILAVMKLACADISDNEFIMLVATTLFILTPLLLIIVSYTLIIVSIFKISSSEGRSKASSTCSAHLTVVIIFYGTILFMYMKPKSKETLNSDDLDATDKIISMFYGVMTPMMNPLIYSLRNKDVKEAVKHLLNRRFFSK
Procedure, shortened: (§1)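 Each receptor–molecule pair is labelled responsive or non-responsive (inactive) according to whether the original authors judged the measured signal statistically different from baseline. The data were taken from the main text and supplementary material of published papers and checked for typos and inconsistencies. Assay methods differed by source, with transient luciferase assays in mammalian cell lines being common.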

OR13C3 (Homo sapiens) = target: T2, OR13C3 (Homo sapiens) (UniProt Q8NGS6)
T2 sequence (whole entry): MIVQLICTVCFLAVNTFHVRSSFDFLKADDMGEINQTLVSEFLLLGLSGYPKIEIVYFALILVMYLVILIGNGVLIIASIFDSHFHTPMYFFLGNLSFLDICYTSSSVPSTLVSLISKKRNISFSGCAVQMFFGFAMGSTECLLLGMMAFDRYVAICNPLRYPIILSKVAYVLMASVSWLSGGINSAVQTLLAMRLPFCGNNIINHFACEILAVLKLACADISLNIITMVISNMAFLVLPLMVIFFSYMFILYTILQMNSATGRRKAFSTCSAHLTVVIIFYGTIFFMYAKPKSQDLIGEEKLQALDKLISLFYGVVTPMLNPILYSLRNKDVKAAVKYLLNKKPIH
Procedure, shortened: as §1

OR13C4 (Homo sapiens) = target: T3, OR13C4 (Homo sapiens) (UniProt Q8NGS5)
T3 sequence (whole entry): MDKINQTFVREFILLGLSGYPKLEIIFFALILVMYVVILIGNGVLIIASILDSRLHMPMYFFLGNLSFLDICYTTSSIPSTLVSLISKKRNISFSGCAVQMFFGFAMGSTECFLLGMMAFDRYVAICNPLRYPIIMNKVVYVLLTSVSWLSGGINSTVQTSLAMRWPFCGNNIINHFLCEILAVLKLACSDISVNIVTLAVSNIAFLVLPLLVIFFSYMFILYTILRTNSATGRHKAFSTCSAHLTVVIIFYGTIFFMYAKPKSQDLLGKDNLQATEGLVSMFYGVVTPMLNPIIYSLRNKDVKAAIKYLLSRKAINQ
Procedure, shortened: as §1

OR13C5 (Homo sapiens) = target: T4, OR13C5 (Homo sapiens) (UniProt Q8NGS8)
T4 sequence (whole entry): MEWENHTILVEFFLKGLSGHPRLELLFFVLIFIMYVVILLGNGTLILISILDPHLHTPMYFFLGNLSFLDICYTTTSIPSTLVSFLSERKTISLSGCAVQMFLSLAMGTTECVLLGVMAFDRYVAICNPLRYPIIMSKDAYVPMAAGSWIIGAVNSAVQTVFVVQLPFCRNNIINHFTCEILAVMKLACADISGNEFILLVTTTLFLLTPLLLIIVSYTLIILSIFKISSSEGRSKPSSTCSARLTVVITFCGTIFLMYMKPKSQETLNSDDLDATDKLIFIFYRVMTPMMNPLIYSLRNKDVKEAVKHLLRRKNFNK
Procedure, shortened: as §1

OR13C8 (Homo sapiens) = target: T5, OR13C8 (Homo sapiens) (UniProt Q8NGS7)
T5 sequence (whole entry): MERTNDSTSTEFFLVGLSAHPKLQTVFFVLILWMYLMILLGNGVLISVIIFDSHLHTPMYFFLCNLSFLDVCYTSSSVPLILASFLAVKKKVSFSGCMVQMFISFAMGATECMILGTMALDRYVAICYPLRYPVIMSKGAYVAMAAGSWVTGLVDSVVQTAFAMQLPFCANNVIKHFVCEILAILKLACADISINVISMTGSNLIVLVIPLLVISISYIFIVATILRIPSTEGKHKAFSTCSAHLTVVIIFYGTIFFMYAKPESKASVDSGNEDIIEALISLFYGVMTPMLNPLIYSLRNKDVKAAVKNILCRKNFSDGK
Procedure, shortened: as §1

OR13C9 (Homo sapiens) = target: T6, OR13C9 (Homo sapiens) (UniProt Q8NGT0)
T6 sequence (whole entry): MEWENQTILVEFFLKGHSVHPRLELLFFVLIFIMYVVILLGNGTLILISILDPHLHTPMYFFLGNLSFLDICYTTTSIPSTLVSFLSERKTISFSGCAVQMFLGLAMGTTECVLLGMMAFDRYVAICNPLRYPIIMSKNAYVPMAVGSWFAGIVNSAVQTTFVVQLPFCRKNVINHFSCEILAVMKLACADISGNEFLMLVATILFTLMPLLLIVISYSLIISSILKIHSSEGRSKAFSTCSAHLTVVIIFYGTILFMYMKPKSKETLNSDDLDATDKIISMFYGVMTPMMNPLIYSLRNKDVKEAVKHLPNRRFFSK
Procedure, shortened: as §1

OR13D1 (Homo sapiens) = target: T7, OR13D1 (Homo sapiens) (UniProt Q8NGV5)
T7 sequence (whole entry): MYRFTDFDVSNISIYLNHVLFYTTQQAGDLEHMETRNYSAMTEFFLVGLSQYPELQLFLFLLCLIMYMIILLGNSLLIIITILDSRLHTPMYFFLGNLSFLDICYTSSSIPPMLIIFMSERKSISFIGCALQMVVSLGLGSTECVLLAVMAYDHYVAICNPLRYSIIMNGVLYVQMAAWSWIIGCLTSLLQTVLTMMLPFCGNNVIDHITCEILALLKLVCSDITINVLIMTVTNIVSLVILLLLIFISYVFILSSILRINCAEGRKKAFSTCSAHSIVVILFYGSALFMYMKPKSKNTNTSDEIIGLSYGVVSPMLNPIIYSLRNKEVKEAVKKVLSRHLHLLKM
Procedure, shortened: as §1

OR13F1 (Homo sapiens) = target: T8, OR13F1 (Homo sapiens) (UniProt Q8NGS4)
T8 sequence (whole entry): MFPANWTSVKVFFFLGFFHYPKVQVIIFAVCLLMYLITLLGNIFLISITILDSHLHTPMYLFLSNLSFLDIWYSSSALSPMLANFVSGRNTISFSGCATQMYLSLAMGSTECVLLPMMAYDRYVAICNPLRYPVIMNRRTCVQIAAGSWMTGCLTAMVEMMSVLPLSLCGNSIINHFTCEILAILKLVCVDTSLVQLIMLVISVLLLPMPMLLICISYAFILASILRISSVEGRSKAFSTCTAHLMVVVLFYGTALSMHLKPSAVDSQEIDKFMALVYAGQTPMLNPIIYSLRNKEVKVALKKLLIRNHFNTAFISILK
Procedure, shortened: as §1

OR13G1 (Homo sapiens) = target: T9, OR13G1 (Homo sapiens) (UniProt Q8NGZ3)
T9 sequence (whole entry): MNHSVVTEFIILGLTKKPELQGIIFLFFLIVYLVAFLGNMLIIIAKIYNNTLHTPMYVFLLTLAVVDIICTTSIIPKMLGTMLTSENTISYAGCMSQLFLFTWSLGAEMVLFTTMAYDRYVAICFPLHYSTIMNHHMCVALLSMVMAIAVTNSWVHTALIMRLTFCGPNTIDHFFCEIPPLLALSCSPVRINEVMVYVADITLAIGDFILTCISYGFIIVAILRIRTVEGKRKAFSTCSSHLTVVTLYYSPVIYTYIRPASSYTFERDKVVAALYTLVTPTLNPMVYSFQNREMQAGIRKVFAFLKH
Procedure, shortened: as §1

OR13H1 (Homo sapiens) = target: T10, OR13H1 (Homo sapiens) (UniProt Q8NG92)
T10 sequence (whole entry): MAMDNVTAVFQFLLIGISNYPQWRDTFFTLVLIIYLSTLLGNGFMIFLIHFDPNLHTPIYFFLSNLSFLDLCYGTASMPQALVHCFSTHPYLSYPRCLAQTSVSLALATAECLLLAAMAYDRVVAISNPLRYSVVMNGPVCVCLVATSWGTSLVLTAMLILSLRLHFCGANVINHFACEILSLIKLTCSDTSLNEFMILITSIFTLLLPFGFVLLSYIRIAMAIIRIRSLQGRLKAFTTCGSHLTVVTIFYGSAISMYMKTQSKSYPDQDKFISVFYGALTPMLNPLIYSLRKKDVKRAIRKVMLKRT
Procedure, shortened: as §1

OR13J1 (Homo sapiens) = target: T11, OR13J1 (Homo sapiens) (UniProt Q8NGT2)
T11 sequence (whole entry): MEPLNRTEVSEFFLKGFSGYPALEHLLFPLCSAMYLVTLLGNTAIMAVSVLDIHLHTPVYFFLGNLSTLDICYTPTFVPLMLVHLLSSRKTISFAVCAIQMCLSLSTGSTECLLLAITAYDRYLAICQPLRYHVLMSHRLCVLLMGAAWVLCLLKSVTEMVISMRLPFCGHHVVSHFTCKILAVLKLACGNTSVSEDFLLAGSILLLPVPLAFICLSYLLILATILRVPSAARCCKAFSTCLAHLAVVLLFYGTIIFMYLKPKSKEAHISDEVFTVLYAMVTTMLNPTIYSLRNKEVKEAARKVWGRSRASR
Procedure, shortened: as §1

OR14A16 (Homo sapiens) = target: T12, OR14A16 (Homo sapiens) (UniProt Q8NHC5)
T12 sequence (whole entry): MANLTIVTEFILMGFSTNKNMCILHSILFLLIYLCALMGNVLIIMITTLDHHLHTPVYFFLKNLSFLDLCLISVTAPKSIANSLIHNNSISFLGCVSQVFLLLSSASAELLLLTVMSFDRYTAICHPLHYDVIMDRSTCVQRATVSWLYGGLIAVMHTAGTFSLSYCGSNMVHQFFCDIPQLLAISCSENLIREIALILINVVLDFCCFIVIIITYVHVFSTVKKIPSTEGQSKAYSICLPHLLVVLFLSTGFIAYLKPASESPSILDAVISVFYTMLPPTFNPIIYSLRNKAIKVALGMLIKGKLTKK
Procedure, shortened: as §1

OR14A2 (Homo sapiens) = target: T13, OR14A2 (Homo sapiens) (UniProt Q96R54)
T13 sequence (whole entry): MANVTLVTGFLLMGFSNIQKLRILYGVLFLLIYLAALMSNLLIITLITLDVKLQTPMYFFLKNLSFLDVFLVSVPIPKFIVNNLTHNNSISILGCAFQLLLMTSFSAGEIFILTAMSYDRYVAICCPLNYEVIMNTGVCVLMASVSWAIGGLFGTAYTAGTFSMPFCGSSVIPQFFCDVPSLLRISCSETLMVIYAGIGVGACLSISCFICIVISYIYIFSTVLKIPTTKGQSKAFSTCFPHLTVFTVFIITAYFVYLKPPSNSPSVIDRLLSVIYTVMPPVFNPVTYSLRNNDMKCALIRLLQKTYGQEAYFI
Procedure, shortened: as §1

OR14C36 (Homo sapiens) = target: T14, OR14C36 (Homo sapiens) (UniProt Q8NHC7)
T14 sequence (whole entry): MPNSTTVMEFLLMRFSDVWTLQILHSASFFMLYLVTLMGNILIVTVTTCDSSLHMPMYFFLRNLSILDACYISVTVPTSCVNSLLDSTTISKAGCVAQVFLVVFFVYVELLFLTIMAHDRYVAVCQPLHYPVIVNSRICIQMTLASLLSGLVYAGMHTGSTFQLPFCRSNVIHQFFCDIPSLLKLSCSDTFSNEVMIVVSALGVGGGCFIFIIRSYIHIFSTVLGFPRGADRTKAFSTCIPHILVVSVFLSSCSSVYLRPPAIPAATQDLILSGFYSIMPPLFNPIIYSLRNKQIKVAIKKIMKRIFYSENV
Procedure, shortened: as §1

OR14I1 (Homo sapiens) = target: T15, OR14I1 (Homo sapiens) (UniProt A6ND48)
T15 sequence (whole entry): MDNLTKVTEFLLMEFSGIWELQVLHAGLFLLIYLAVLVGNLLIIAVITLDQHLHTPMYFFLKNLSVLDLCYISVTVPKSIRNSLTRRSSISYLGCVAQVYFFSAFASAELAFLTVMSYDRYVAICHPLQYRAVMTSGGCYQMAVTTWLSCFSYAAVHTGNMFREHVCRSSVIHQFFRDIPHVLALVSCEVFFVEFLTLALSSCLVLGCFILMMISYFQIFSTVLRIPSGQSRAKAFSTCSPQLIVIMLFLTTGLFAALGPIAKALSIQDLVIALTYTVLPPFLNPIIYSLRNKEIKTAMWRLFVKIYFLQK
Procedure, shortened: as §1

OR14J1 (Homo sapiens) = target: T16, OR14J1 (Homo sapiens) (UniProt Q9UGF5)
T16 sequence (whole entry): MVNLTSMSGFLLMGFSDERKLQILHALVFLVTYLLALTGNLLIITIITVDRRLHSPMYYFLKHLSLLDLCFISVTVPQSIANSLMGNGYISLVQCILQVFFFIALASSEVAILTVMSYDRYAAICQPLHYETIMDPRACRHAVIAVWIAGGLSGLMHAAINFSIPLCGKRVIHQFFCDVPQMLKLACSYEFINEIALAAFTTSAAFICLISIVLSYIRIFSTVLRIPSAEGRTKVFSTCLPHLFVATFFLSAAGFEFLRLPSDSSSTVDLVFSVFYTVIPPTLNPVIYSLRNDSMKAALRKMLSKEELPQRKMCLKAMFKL
Procedure, shortened: as §1

OR14K1 (Homo sapiens) = target: T17, OR14K1 (Homo sapiens) (UniProt Q8NGZ2)
T17 sequence (whole entry): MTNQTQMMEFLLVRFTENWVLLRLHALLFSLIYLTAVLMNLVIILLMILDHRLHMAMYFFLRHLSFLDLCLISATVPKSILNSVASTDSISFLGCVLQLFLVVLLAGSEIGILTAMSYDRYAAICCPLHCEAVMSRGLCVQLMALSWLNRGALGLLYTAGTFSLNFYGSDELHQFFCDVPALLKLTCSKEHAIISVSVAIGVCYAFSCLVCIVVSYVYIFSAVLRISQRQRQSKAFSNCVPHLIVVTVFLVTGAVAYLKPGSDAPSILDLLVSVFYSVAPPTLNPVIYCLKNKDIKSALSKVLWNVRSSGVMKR
Procedure, shortened: as §1

OR1A1 (Homo sapiens) = target: T18, OR1A1 (Homo sapiens) (UniProt Q9P1Q5)
T18 sequence (whole entry): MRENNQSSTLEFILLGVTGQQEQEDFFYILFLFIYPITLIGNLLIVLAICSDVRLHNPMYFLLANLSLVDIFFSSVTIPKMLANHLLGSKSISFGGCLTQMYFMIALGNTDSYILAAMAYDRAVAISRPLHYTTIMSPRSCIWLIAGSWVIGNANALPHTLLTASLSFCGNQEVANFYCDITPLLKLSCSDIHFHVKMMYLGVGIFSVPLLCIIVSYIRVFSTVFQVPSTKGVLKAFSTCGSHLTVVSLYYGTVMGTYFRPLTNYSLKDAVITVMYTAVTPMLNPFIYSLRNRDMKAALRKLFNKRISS
Procedure, shortened: as §1

Measured: odorant receptor agonist call;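 note: active if original authors judged signal statistically different from baseline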

CCC1OC(C)=C(O)C1=O (centres undefined)
inactive: all assays above

CC=CC(=O)C(C)CC (centres undefined)
inactive: OR1A1 (Homo sapiens)
